From ChEMBL document CHEMBL1156837, “Synthesis and the biological evaluation of arylnaphthalene lignans as anti-hepatitis B virus agents” (Bioorg Med Chem, 2010) come the findings set out here.

Active and inactive are the calls of the source. No cut-off for these calls is given here. Bounds are passed on as bounds.

Test system in the first data set: not listed separately
The experiment in a line: Cytotoxicity against human HepA2 cells after 48 hrs by MTT assay. The data set is classed as cell-based.
Settings: not given
The method, boiled down:
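HepA2 cells seeded in 96-well plates in DMEM and treated with various concentrations of compound for 2 days; cell number measured by MTT; CC50 taken as concentration giving cell growth at 50% of untreated cells.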
(In general: Tetrazolium dyes change colour on reduction, which living cells bring about.)
By CC50 is commonly meant the concentration giving 50% cytotoxicity. A lower CC50 goes with harm at low concentration. `COc1ccc(-c2c3c(cc4ccc5c(c24)OCO5)C(=O)OC3)cc1OCc1ccccc1`: the CC50 at 48 h was over 12.5 µM.
Turning to `CCOC(=O)c1cc2ccc3c(c2c(-c2ccc4c(c2)OCO4)c1C(=O)OCC)OCO3`, the CC50 at 48 h was over 12.5 µM.
Same read-out and setting: to `N#Cc1cc2c(c3c(-c4ccc5c(c4)OCO5)c4c(cc13)C(=O)OC4)OCO2` belongs over 12.5 µM; to `COc1cc(-c2c3c(cc4ccc5c(c24)OCO5)C(=O)OC3)ccc1O`, over 12.5 µM; to `O=C1C=Cc2cc3c(c(-c4ccc5c(c4)OCO5)c2C1=O)COC3=O`, 7.49 µM.
As to `O=C1OCc2c1cc1c(Br)cc3c(c1c2-c1cc2c(cc1Br)OCO2)OCO3`, the CC50 at 48 h was over 12.5 µM.
The same measure, in the same setting: to `O=C1OCc2c1cc1ccc3c(c1c2-c1ccc2c(c1)OCO2)OCO3` [HELIOXANTHIN] belongs 11.3 µM; to `O=C1OC(=O)c2c1cc1ccc3c(c1c2-c1ccc2c(c1)OCO2)OCO3`, 11.8 µM; to `COC(=O)c1c(C(=O)O)c(O)c2ccc3c(c2c1-c1ccc2c(c1)OCO2)OCO3`, 7.01 µM.
Same read-out and setting: to `COc1ccc(-c2c3c(cc4ccc5c(c24)OCO5)C(=O)OC3)cc1OC` belongs 5.86 µM.
Still for that read-out and setting: to `O=C1OCc2c1cc1c(Br)cc3c(c1c2-c1ccc2c(c1)OCO2)OCO3` belongs 6.33 µM; to `O=C1c2cc3ccc4c(c3c(-c3ccc5c(c3)OCO5)c2C(=O)N1CCO)OCO4`, over 12.5 µM.
As for `O=C1OCc2cc3ccc4c(c3c(-c3ccc(OCc5ccccc5)c(OCc5ccccc5)c3)c21)OCO4`, the half-maximal cytotoxic concentration (CC50) at 48 h was over 12.5 µM.
On the same count and under the same terms, to `COc1ccc(-c2c3c(cc4ccc5c(c24)OCO5)COC3=O)cc1OCc1ccccc1` belongs over 12.5 µM; to `OCc1cc2ccc3c(c2c(-c2ccc4c(c2)OCO4)c1CO)OCO3`, over 12.5 µM.

The next data set deals with Hepatitis B virus. In words: Antiviral activity against Hepatitis B virus ayw in human 1.3ES2 cells stably transfected with 1.3 fold wild type HBV ayw strain genome cells assessed as reduction of viral DNA level after 6 days by RT-PCR. Format: functional, organism-based.
Settings: not given
For the compound `Nc1ccn([C@@H]2CS[C@H](CO)O2)c(=O)n1`, the inhibition result was “Active”.

Another data set has as its system Hepatitis B virus. The experiment in a line: Antiviral activity against Hepatitis B virus in human HepA2 cells assessed as reduction of HBsAg secretion after 48 hrs by enzyme immunoassay. The note with it: Hepatitis B virus, HepA2, 48 h; read-out: EC50. The data set is classed as functional, organism-based. The method, boiled down: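 HepA2 cells (HepG2 carrying tandem-repeat full-length HBV DNA) seeded at 8 × 10⁴ cells/well in DMEM with 10% fetal calf serum, attached overnight, washed twice with PBS pH 7.0, then exposed to various concentrations in serum-free DMEM for 48 h. Secreted HBsAg and HBeAg in medium measured by enzyme immunoassay; EC50 as concentration giving 50% of untreated level; mean ± SD, n = 3.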
As a reminder, the EC50 is the concentration that produces a half-maximal response. Consider `COc1ccc(-c2c3c(cc4ccc5c(c24)OCO5)C(=O)OC3)cc1OCc1ccccc1`, for which the EC50 is over 12.5 µM.
On the same count and under the same terms, to `CCOC(=O)c1cc2ccc3c(c2c(-c2ccc4c(c2)OCO4)c1C(=O)OCC)OCO3` belongs over 12.5 µM; to `N#Cc1cc2c(c3c(-c4ccc5c(c4)OCO5)c4c(cc13)C(=O)OC4)OCO2`, over 12.5 µM.
For `COc1cc(-c2c3c(cc4ccc5c(c24)OCO5)C(=O)OC3)ccc1O`, the EC50 came to 1.89 µM.
Regarding `O=C1C=Cc2cc3c(c(-c4ccc5c(c4)OCO5)c2C1=O)COC3=O`, the EC50 was over 12.5 µM.
On the same count and under the same terms, to `O=C1OCc2c1cc1c(Br)cc3c(c1c2-c1cc2c(cc1Br)OCO2)OCO3` belongs over 12.5 µM; to `O=C1OCc2c1cc1ccc3c(c1c2-c1ccc2c(c1)OCO2)OCO3` [HELIOXANTHIN], 0.16 µM; to `O=C1OC(=O)c2c1cc1ccc3c(c1c2-c1ccc2c(c1)OCO2)OCO3`, over 12.5 µM.
As to `COC(=O)c1c(C(=O)O)c(O)c2ccc3c(c2c1-c1ccc2c(c1)OCO2)OCO3`, the concentration for a half-maximal effect (EC50) was over 12.5 µM.
For `COc1ccc(-c2c3c(cc4ccc5c(c24)OCO5)C(=O)OC3)cc1OC`, the 50% effective concentration (EC50) turned out to be 7.64 µM.
Same read-out and setting: to `O=C1OCc2c1cc1c(Br)cc3c(c1c2-c1ccc2c(c1)OCO2)OCO3` belongs over 12.5 µM.
Still for that read-out and setting: to `O=C1c2cc3ccc4c(c3c(-c3ccc5c(c3)OCO5)c2C(=O)N1CCO)OCO4` belongs over 12.5 µM; to `O=C1OCc2cc3ccc4c(c3c(-c3ccc(OCc5ccccc5)c(OCc5ccccc5)c3)c21)OCO4`, over 12.5 µM.
Still for that read-out and setting: to `COc1ccc(-c2c3c(cc4ccc5c(c24)OCO5)COC3=O)cc1OCc1ccccc1` belongs over 12.5 µM; to `OCc1cc2ccc3c(c2c(-c2ccc4c(c2)OCO4)c1CO)OCO3`, 1.41 µM.

The data set is the same for the next values; noted with them: hepa2.
As to `O=C1OC(=O)c2c1cc1ccc3c(c1c2-c1ccc(OC(F)(F)F)cc1)OCO3`, the EC50 result was “Not Active”.
On the same count and under the same terms, to `COc1ccc(-c2c3c(cc4ccc5c(c24)OCO5)C(=O)OC3=O)cc1OC` belongs “Not Active”.
Same read-out and setting: to `BrCc1cc2ccc3c(c2c(-c2ccc4c(c2)OCO4)c1CBr)OCO3` belongs “Not Active”; to `COc1cc(-c2c3c(cc4ccc5c(c24)OCO5)COC3=O)ccc1OCc1ccccc1`, “Not Active”.

The next data set relates to Hepatitis B virus. The experiment in a line: Antiviral activity against Hepatitis B virus ayw in human M33 cells containing Lamivudine resistant HBV genome with DNA polymerase L515M/M539V mutation genome cells assessed as reduction of viral DNA level after 6 days by RT-PCR. Format: functional, organism-based.
Settings: not given
A digest of the protocol: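 M33 cells (HepG2 carrying HBV with the L515M/M539V polymerase double mutation) were maintained in DMEM with 10% FCS at 37 °C under 5% CO₂. Cells were seeded at 5 × 10⁶ per 100 mm dish and treated with graded drug concentrations in serum-free DMEM. Viral DNA was extracted from the medium and quantified by real-time PCR against an HBV plasmid standard curve (10³–10⁷ copies), reported as mean, SD, n = 3.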
Turning to `Nc1ccn([C@@H]2CS[C@H](CO)O2)c(=O)n1`, the inhibition result is “inactive”.
